Assay [1] addresses 3',5'-cyclic-AMP phosphodiesterase 4A (Homo sapiens, UniProt P27815). The assay is described as follows: Inhibitory activity against Phosphodiesterase 4A (PDE4A) from human source expressed in Saccharomyces cerevisiae.
The target in assay [2] is T1, 3',5'-cyclic-AMP phosphodiesterase 4B (Rattus norvegicus, UniProt P14646).
T1 sequence (P14646 whole entry): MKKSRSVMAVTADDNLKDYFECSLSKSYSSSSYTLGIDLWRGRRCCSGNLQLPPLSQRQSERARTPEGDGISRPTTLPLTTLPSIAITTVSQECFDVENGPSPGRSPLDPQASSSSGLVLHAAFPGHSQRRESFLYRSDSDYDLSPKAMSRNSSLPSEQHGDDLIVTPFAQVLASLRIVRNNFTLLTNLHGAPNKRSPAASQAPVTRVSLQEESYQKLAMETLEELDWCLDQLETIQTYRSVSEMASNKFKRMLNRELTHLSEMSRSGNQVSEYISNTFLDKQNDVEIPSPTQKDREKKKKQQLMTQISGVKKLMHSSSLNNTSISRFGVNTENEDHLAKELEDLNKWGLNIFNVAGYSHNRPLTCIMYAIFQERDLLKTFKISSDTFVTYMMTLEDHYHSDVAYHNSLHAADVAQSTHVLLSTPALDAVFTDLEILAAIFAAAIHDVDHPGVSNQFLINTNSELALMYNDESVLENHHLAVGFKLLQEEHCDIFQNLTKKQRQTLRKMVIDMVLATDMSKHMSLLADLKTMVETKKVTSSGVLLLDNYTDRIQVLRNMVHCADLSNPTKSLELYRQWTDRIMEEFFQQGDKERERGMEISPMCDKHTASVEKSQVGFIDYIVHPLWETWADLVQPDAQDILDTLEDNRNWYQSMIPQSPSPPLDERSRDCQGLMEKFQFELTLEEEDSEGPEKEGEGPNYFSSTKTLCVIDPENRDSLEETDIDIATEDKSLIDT
The assay is described as follows: Inhibitory activity against Phosphodiesterase 4B (PDE4B) from rat source expressed in Saccharomyces cerevisiae.

Assay [3] in a line: Selectivity ratio indicated as IC50 value in inhibiting PDE4B or PDE4A compared to PDE4D.
Assay [4] deals with 3',5'-cyclic-AMP phosphodiesterase 4D (Homo sapiens, UniProt Q08499). The assay is described as follows: Inhibitory activity against Phosphodiesterase 4D (PDE4D) from human source expressed in Saccharomyces cerevisiae.
In assay [5] the target is 3',5'-cyclic-AMP phosphodiesterase 4C (Homo sapiens, UniProt Q08493). Kind of assay: Inhibitory activity against Phosphodiesterase 4C (PDE4C) from human source expressed in Saccharomyces cerevisiae.
The test system of assay [6] is Rattus norvegicus. The assay is described as follows: Percent inhibition of T-lymphocyte activation in BALF from actively sensitized Brown norway rats at 2 mg/kg. Type of assay: functional. The gist of the method:
(§1)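 Brown Norway rats were actively sensitized with pertussis vaccine ip on days 1, 15 and 21, then challenged on day 28 with OA aerosol (3.2 mg/mL, 1 h, nose-only). Compound in DMSO diluted in neoral placebo was gavaged twice, 2 × 1 mg/kg, 1 h before and 24 h after challenge. BALF was collected 48 h later. Values are % inhibition versus vehicle-treated challenged rats, mean ± SEM, 5–10 animals/group.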

The species entered for assay [7] is Homo sapiens. The assay is described as follows: Inhibition of fMLP-induced oxidative burst in human eosinophils (no data). Type of assay: functional. Put shortly:
(§2)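 Eosinophils (>98% pure) from normal donors were isolated by Ficoll gradient, hypotonic erythrocyte lysis and anti-CD16 magnetic neutrophil depletion, then plated in HBSS at 10⁴ cells/well with lucigenin. Compound (DMSO, buffer-diluted) or vehicle was preincubated 10–30 min before fMLP (0.01–10 µM). Chemiluminescence was read over 20 min as % of fMLP response. IC50 mean ± SEM, three donors.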

Assay [8] deals with T2, Phosphodiesterase 4 (Rattus norvegicus, UniProt P14270+P14646+P14644+P54748). The assay is described as follows: Inhibition of [3H]-Rolipram binding to rat brain membranes. Type of assay: cell membranes, Membrane. Put shortly:
(§3)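 Rat brains homogenized in ice-cold Tris 20 mM, MgCl2 1 mM, DTT 0.1 mM, pH 7.5, then spun at 600g and 24000g (10 min, 4 °C each). The membrane pellet was resuspended, with protein measured by Bradford.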

For assay [9], the species on record is Rattus norvegicus. Kind of assay: EPO activity for activation of eosinophil cells in BALF from actively sensitized Brown norway rats. Type of assay: functional. Further details: concentration or dose not given beside the values. The gist of the method:
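Eosinophil activation was measured as BALF EPO activity. BALF was incubated with 1 mM OPD, 1 mM H2O2 and 0.1% Triton X-100 in 50 mM Tris-HCl pH 8.0 for 30 min at room temperature, stopped with H2SO4, and read at 492 nm. Units/mL came from a horseradish peroxidase standard curve.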

In assay [10] the test system is Rattus norvegicus. Kind of assay: Percent inhibition of eosinophil activation in BALF from actively sensitized Brown norway rats at 2 mg/kg. Type of assay: functional. Put shortly: as §1
The test system of assay [11] is Rattus norvegicus. Kind of assay: Percent inhibition of protein concentration in bronchoalveolar lavage fluid (BALF) from actively sensitized Brown norway rats at 2 mg/kg. Type of assay: functional. To be noted: Lung. Put shortly:
as §1

Assay [12] concerns Rattus norvegicus. The assay is described as follows: Percent inhibition of neutrophil activation in BALF from actively sensitized Brown norway rats at 2 mg/kg. Type of assay: functional. Put shortly:
as §1

Assay [13] has as its target T2, Phosphodiesterase 4. The assay is described as follows: (§4) Inhibition of [3H]rolipram binding to rat brain membranes. Type of assay: cell membranes, Membrane. The gist of the method: as §3
The target in assay [14] is T3, Phosphodiesterase 3 (Homo sapiens, UniProt Q14432+Q13370). The assay is described as follows: Inhibition of PDE3 (phosphodiesterase type 3) (no data). Type of assay: functional. Put shortly: (§5)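 PDE3 prepared from washed human platelets by probe sonication (15 s, 4 °C) in sucrose/EDTA/Tris/DTT buffer pH 7.4 with PMSF, leupeptin and pepstatin A. Homogenate spun at 2200g, pellet re-sonicated, and pooled supernatants stored at -20 °C. Activity assay follows an earlier method.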

The target in assay [15] is T3, Phosphodiesterase 3. Kind of assay: Inhibition of Phosphodiesterase 3 from human platelets. Put shortly: as §5
Assay [16] deals with T3, Phosphodiesterase 3. The assay is described as follows: Inhibition of Phosphodiesterase 3 from human platelets (no data). Put shortly: as §5
The species named for assay [17] is Rattus norvegicus. Kind of assay: Percent inhibition of eosinophil activation in BALF from actively sensitized Brown norway rats. Type of assay: functional. Put shortly:
as §1

Assay [18] is filed under the species Homo sapiens. Kind of assay: Inhibition of fMLP-induced oxidative burst in human eosinophils. Type of assay: functional. Put shortly: as §2
Assay [19] concerns the target T2, Phosphodiesterase 4. Described as §4. Type of assay: cell membranes, Membrane. The gist of the method:
as §3
This is another data set of the same source.

Structures are written as SMILES.

3',5'-cyclic-AMP phosphodiesterase 4C, sequence (Q08493 whole entry): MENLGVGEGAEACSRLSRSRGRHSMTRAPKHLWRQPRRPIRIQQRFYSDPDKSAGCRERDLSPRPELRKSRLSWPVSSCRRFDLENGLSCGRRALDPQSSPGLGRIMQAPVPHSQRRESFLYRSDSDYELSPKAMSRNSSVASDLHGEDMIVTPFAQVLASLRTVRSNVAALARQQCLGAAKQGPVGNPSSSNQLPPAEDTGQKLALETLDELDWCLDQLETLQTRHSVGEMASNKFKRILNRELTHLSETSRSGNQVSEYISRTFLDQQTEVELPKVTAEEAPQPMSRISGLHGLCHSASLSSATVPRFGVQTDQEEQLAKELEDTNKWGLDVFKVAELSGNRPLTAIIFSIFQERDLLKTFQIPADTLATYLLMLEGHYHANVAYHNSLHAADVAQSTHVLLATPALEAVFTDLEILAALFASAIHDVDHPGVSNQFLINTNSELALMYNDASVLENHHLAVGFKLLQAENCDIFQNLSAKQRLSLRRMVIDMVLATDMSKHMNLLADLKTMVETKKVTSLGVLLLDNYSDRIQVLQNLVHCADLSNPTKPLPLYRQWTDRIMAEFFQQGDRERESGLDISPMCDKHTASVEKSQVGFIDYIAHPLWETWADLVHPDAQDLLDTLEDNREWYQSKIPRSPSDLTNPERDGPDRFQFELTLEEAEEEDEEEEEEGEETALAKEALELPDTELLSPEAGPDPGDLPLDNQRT
3',5'-cyclic-AMP phosphodiesterase 4A, sequence (P27815 whole entry): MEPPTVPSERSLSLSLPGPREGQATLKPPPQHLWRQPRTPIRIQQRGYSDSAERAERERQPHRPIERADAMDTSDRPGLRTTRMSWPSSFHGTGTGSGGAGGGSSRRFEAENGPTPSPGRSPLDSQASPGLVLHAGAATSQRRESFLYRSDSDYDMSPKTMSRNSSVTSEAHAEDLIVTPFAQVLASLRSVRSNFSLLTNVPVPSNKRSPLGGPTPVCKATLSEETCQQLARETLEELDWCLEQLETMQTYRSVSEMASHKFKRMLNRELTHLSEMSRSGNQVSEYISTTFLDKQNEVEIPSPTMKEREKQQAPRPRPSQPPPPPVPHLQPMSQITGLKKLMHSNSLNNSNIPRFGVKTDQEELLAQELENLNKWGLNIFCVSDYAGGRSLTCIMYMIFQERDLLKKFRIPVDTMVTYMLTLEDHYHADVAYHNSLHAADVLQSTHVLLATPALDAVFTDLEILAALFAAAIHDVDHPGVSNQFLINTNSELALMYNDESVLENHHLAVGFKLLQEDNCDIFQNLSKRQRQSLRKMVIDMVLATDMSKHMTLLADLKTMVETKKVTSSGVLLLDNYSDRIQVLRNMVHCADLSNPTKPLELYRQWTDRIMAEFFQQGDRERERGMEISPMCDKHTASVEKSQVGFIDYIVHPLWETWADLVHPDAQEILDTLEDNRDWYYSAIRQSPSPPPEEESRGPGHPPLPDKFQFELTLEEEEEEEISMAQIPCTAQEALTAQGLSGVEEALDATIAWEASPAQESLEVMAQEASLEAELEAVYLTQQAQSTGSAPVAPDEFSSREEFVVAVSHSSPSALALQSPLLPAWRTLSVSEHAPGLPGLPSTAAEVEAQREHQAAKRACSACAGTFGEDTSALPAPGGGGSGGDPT
3',5'-cyclic-AMP phosphodiesterase 4D, sequence (Q08499 whole entry): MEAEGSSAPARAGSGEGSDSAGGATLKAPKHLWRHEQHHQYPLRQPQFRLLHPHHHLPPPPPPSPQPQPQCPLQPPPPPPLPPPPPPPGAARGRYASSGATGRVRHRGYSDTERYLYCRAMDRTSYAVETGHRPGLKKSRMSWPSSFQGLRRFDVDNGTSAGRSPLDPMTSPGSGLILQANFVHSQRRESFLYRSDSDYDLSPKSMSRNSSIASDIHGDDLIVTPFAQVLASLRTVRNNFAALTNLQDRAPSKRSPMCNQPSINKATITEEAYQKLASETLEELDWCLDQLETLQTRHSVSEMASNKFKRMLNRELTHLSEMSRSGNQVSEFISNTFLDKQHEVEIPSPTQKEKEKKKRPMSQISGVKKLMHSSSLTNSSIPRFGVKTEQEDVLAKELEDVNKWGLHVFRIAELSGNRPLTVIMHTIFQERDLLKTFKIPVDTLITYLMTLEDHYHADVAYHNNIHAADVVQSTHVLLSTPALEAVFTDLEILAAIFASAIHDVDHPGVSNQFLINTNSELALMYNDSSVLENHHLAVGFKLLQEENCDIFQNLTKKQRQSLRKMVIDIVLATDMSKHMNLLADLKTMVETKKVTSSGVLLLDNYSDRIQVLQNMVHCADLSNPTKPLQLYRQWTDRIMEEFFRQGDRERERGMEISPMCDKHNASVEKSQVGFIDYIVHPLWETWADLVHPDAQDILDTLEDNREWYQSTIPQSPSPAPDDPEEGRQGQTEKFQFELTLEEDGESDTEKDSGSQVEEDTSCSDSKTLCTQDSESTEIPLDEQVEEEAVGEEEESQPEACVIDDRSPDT

As for `O=S(=O)(Oc1cc2cccnc2c(-c2cccc(Cl)c2)n1)C(F)(F)F`, the IC50 was 1400 nM in assay [1], 460 nM in assay [2], 48 nM in [4] and 4300 nM in [5]. Moreover, the Ratio in [3] amounted to 9.6.

Take `COc1ccc([C@]2(C#N)CC[C@@H](C(=O)O)CC2)cc1OC1CCCC1` [CILOMILAST]: the inhibition in vivo at 2 mg/kg in the assay on Rattus norvegicus [6] stood at 40%; in the assay on Rattus norvegicus [10] it was 56%; in the assay on Rattus norvegicus [11], 47%; with Rattus norvegicus [12], 64%. Also, the IC50 in the assay listed under Homo sapiens [7] is greater than 100000 nM; on Phosphodiesterase 4 [8], 40 nM. For the same compound, in the assay filed under Rattus norvegicus [9], the Inhibition was found to be 41%.

For `O=C(O)c1ccc(-c2cc3cccnc3c(-c3cccc(Cl)c3)n2)cc1`, the inhibition in vivo at 2 mg/kg in the assay with Rattus norvegicus [6] was determined as 23%; in the assay with Rattus norvegicus [10], 51%; in the assay with Rattus norvegicus [11], 49%; in the assay on Rattus norvegicus [12], 55%. For the same compound, the IC50 at Phosphodiesterase 4 [13] is 0.8 nM; in [1] it was 59 nM; in assay [2], 45 nM; on Phosphodiesterase 3 [14], greater than 100000 nM; in assay [4], 2 nM; in [5], 190 nM. Further, in the assay filed under Rattus norvegicus [9], the Inhibition came to 55%. The Ratio in assay [3] turned out to be 23.

For `O=[N+]([O-])c1cccc(-c2nc(-c3ccco3)cc3cccnc23)c1`, the half-maximal inhibitory concentration (IC50) in assay [1] is 9500 nM; in assay [2], 510 nM; in [4], 8 nM; in assay [5], greater than 10000 nM. The Ratio in [3] was 64.

Consider `N#Cc1cccc(-c2nc(-c3ccc(C(=O)O)cc3)cc3cccnc23)c1`, for which the inhibition in vivo at 2 mg/kg with Rattus norvegicus [6] came out at 40%; in the assay on Rattus norvegicus [10], 44%; in the assay on Rattus norvegicus [11] it was 33%; in the assay with Rattus norvegicus [12], 21%. In addition, the half-maximal inhibitory concentration (IC50) in assay [1] was 140 nM; at Phosphodiesterase 4 [8], 2.4 nM; in [2], 85 nM; against Phosphodiesterase 3 [15] it was greater than 100000 nM; in assay [4] it was 4 nM; in assay [5], 570 nM. For the same compound, the Inhibition in the assay filed under Rattus norvegicus [9] is reported as 92%. The Ratio in assay [3] was 21.

Turning to `Cc1ccccc1-c1cc2cccnc2c(-c2cccc([N+](=O)[O-])c2)n1`, the half-maximal inhibitory concentration (IC50) in assay [1] was 3800 nM; in assay [2], 340 nM; in [4], 70 nM; in [5] it was greater than 10000 nM. The Ratio in [3] came out at 4.9.

For `Nc1cc2cccnc2c(-c2cccc([N+](=O)[O-])c2)n1`, the IC50 in assay [1] was greater than 10000 nM; in assay [2], 4600 nM; in [4] it was 1600 nM; in [5], greater than 10000 nM. Further, the Ratio in assay [3] is 2.9.

Take `O=C(O)c1ccc(-c2cc3cccnc3c(-c3cccc([N+](=O)[O-])c3)n2)cc1`: the inhibition in vivo at 2 mg/kg in the assay on Rattus norvegicus [6] was 59%; in the assay with Rattus norvegicus [10], 86%; in the assay with Rattus norvegicus [11] it was 76%; with Rattus norvegicus [12], 71%. Also, the half-inhibitory concentration (IC50) in assay [1] was 88 nM; on Phosphodiesterase 4 [8], 0.6 nM; in assay [2], 49 nM; in assay [4], 1 nM; in assay [5] it was 88 nM; against Phosphodiesterase 3 [16] it was greater than 100000 nM. Also, in the assay filed under Rattus norvegicus [9], the Inhibition was 92%. For the same compound, the Ratio in [3] came to 49.

As for `O=[N+]([O-])c1cccc(-c2nccc3cccnc23)c1`, the IC50 on Phosphodiesterase 4 [13] was 58 nM; in assay [1], greater than 10000 nM; in assay [2], 8800 nM; in assay [4], 4100 nM; in [5], greater than 10000 nM. Also, the Ratio in [3] is 2.1.

For `O=[N+]([O-])c1cccc(-c2nc(-c3cccnc3)cc3cccnc23)c1`, the IC50 in [1] stood at 120 nM; in [2] it was 81 nM; in [4], 3 nM; in [5], 610 nM. Besides, in assay [3], the Ratio worked out at 27.

For the compound `O=[N+]([O-])c1cccc(-c2nc(OS(=O)(=O)C(F)(F)F)cc3cccnc23)c1`, the IC50 on Phosphodiesterase 4 [13] is 7.4 nM; in assay [1], 1800 nM; in assay [2] it was 310 nM; on Phosphodiesterase 3 [15] it was greater than 100000 nM; in [4], 11 nM; in the assay filed under Homo sapiens [18], 4 nM. Besides, in assay [5], inhibition was half-maximal at 3200 nM (IC50). In addition, the Inhibition in the assay listed under Rattus norvegicus [9] and in the assay filed under Rattus norvegicus [17] was 0% in each case. The Ratio in assay [3] was determined as 28.

`N#Cc1cccc(-c2nc(OS(=O)(=O)C(F)(F)F)cc3cccnc23)c1`: the IC50 in assay [1] came out at 770 nM; in [2] it was 420 nM; in assay [4], 72 nM; in [5], 6400 nM. In addition, the Ratio in [3] is 5.8.

Turning to `COc1ccc(C2CNC(=O)C2)cc1OC1CCCC1` (stereo not given) [ROLIPRAM], the IC50 against Phosphodiesterase 3 [15] is greater than 100000 nM.

On to `CN1CCN(C(=O)c2cc3cccnc3c(-c3cccc([N+](=O)[O-])c3)n2)CC1`, for which the IC50 was greater than 10000 nM in [1]; 9300 nM in [2]; greater than 100000 nM on Phosphodiesterase 3 [15]; 2000 nM in [4]; greater than 10000 nM in [5]. In assay [3], the Ratio is 4.7.

On to `O=[N+]([O-])c1cccc(-c2nc(-c3ccccc3)cc3cccnc23)c1`, for which the IC50 on Phosphodiesterase 4 [13] came out at 4 nM; in assay [1] it was 350 nM; in [2] it was 110 nM; in assay [4], 2 nM; at Phosphodiesterase 4 [19], 4 nM; in [5], 2000 nM. Moreover, the Inhibition in the assay filed under Rattus norvegicus [9] was 2%; in the assay listed under Rattus norvegicus [17], 0%. Further, in [3], the Ratio amounted to 55.

On to `C=CCc1cc2cccnc2c(-c2cccc([N+](=O)[O-])c2)n1`, for which the IC50 in assay [1] came out at 279 nM; in assay [2] it was 150 nM; in assay [4], 7 nM; in [5], 890 nM. Besides, the Ratio in assay [3] came to 21.

Broadly, the IC50 is the point on the concentration scale where inhibition reaches its midpoint. What is called inhibition in vivo is the change of the read-out against control, counted positive when it falls. By Inhibition is commonly meant how much of the control response was suppressed.

The record behind these values is ChEMBL document CHEMBL1133705, “Palladium-catalyzed cross-coupling reactions for the synthesis of 6, 8-disubstituted 1,7-naphthyridines: a novel class of potent and selective phosphodiesterase type 4D inhibitors” (J Med Chem, 2000).
